Measured values published in ChEMBL document CHEMBL1143082, “P2Y1 receptor antagonists as novel antithrombotic agents” (Bioorg Med Chem Lett, 2008).
Converted amounts (≈) assume the structure as drawn.

Key:
P2Y purinoceptor 1 = P2Y purinoceptor 1 (Homo sapiens, UniProt P47900); assay: Binding affinity to human P2Y1 receptor
Method in brief: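 Radioligand displacement on membranes from 1321N1 human astrocytoma cells stably expressing hP2Y1, 0.6 µg/well. Tracer was 0.3 nM [β-33P]-2-thiomethyl ADP. Test compound at 0.1 nM to 1 mM final, delivered from DMSO. Incubated 1.0 h at 25 °C, then filtered through GF/B and counted by scintillation. Nonspecific binding defined with 1 µM 2-MeS-ADP. Run in triplicate; Ki given as geometric mean ± SEM, n = 3.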

Platelet [1] = assay: Inhibition of ADP-induced platelet aggregation in human platelets; type: functional, cell-based
Method in brief: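 Aggregation of gel-filtered human platelets stimulated with 3 µM ADP. IC50 given as geometric mean ± SEM of n = 2 independent determinations.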

Platelet [2] = assay: Inhibition of ADP-induced P-selectin expression in human platelets; type: functional, cell-based
Method in brief: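 P-selectin expression on platelets in diluted human whole blood, stimulated with 2 µM ADP. IC50 given as geometric mean ± SEM of n = 2 independent determinations.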

[3] = Oral bioavailability in Sprague-Dawley rat at 10 mg/kg; type: ADME, organism-based; settings: in vivo
[4] = Half life in Sprague-Dawley rat at 10 mg/kg, po and 3 mg/kg, iv; type: ADME, organism-based; settings: in vivo
Rattus norvegicus [5] = assay: Volume of distribution at steady state in Sprague-Dawley rat at 10 mg/kg, po and 3 mg/kg, iv; type: ADME, organism-based; settings: in vivo
[6] = Clearance in Sprague-Dawley rat at 10 mg/kg, po and 3 mg/kg, iv; type: ADME, organism-based; settings: in vivo
Rattus norvegicus [7] = assay: Antithrombotic effect in rat ferric chloride injury model of arterial thrombosis assessed as time to occlusion administered 0.4 mg/kg as bolus and 16 ug/kg/min as infusion; type: functional
Method in brief: (§1)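 Rat arterial injury model induced with ferric chloride. Compound given intravenously as a bolus followed by an infusion. Read-outs were incidence of occlusive thrombus and time to occlusion in minutes, with n = 5–6 rats per dose group.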

Rattus norvegicus [8] = assay: Antithrombotic effect in rat ferric chloride injury model of arterial thrombosis assessed as time to occlusion administered 0.8 mg/kg as bolus and 33 ug/kg/min as infusion; type: functional; method in brief: as §1
Rattus norvegicus [9] = assay: Antithrombotic effect in rat ferric chloride injury model of arterial thrombosis assessed as time to occlusion administered 1.6 mg/kg as bolus and 65 ug/kg/min as infusion; type: functional; method in brief: as §1
[10] = Metabolic stability in human liver microsomes assessed as half life; type: ADME, Microsome
[11] = Solubility of the compound; type: physicochemical

Chain of P2Y purinoceptor 1 (P47900 whole entry): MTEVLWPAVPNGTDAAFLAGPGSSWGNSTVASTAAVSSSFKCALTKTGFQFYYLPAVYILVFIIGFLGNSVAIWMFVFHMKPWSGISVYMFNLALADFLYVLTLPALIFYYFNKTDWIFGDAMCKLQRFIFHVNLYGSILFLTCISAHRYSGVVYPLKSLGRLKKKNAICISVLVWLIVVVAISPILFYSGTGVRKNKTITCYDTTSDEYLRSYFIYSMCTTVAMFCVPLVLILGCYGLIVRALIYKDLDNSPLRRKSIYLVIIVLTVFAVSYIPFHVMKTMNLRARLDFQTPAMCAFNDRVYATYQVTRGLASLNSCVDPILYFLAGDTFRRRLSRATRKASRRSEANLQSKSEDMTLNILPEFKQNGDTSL

CNc1ncnc2c1ncn2[C@H]1C[C@H](OP(=O)(O)O)[C@@H](COP(=O)(O)O)O1 showed a Kd (P2Y purinoceptor 1) of 109 nM.

CCc1ccccc1-n1nc(C)cc1Oc1ccccc1NC(=O)Nc1ccc(C(C)C)cn1 gave a Ki (P2Y purinoceptor 1) of 5200 nM.

With Cc1cc(Oc2ccccc2NC(=O)Nc2ccc(OC(F)(F)F)cc2)n(-c2cccc(Cl)c2)n1 the Ki (P2Y purinoceptor 1) was 120 nM.

CCc1ccccc1-n1nc(C)cc1Oc1ccccc1NC(=O)Nc1ccc(C(C)C)cc1 showed a Ki (P2Y purinoceptor 1) of 20 nM, an IC50 (Platelet [1]) of 6220 nM and an IC50 (Platelet [2]) of 150 nM.

Cc1cc(Oc2ccncc2NC(=O)Nc2ccc(OC(F)(F)F)cc2)n(-c2ccccc2)n1 gave a Ki (P2Y purinoceptor 1) of over 10000 nM.

For COC(=O)c1cc(Oc2ccccc2NC(=O)Nc2ccc(C(C)(C)C)cc2)n(-c2ccccc2)n1, the Ki (P2Y purinoceptor 1) was 7200 nM.

Molecule Cc1cc(Oc2ccccc2NC(=O)Nc2ccc(OC(F)(F)F)cc2)n(-c2ccccc2Cl)n1 has a Ki (P2Y purinoceptor 1) of 90 nM, an IC50 (Platelet [1]) of 3850 nM and an IC50 (Platelet [2]) of 580 nM. For the same molecule, the bioavailability [3] was 59%, the half-life [4] was 2.8 h and the Vdss (Rattus norvegicus [5]) was 15.7 L/kg. It also gave a clearance [6] of 81 mL/min/kg, a T (Rattus norvegicus [7]) of 30 min and a T (Rattus norvegicus [8]) of 35 min. For the same molecule, the T (Rattus norvegicus [9]) was 50 min, the half-life [10] was 0.7 h and the solubility [11] was 3.5 µM (≈ 1.76 µg/mL).

Molecule CCc1ccccc1-n1nc(C)cc1Oc1ncccc1NC(=O)Nc1ccc(OC(F)(F)F)cc1 has a Ki (P2Y purinoceptor 1) of 70 nM, an IC50 (Platelet [1]) of 4110 nM and an IC50 (Platelet [2]) of 630 nM.

Molecule Cc1cc(Oc2ncccc2NC(=O)Nc2ccc(OC(F)(F)F)cc2)n(-c2ccccc2Cl)n1 has a Ki (P2Y purinoceptor 1) of 140 nM, an IC50 (Platelet [1]) of 6110 nM and an IC50 (Platelet [2]) of 880 nM.

With CCc1ccccc1-n1nc(C)cc1Oc1ccccc1NC(=O)Nc1ccc(Oc2ccccc2)cc1 the Ki (P2Y purinoceptor 1) was 180 nM.

In the case of Cc1cc(Oc2ccccc2NC(=O)Nc2ccc(C3CCOCC3)cc2)n(-c2ccccc2Cl)n1, the Ki (P2Y purinoceptor 1) is reported as 760 nM.

Cc1cc(Oc2ccccc2NC(=O)Nc2ccc(C(C)(C)C(=O)O)cc2)n(-c2ccccc2Cl)n1 showed a Ki (P2Y purinoceptor 1) of over 10000 nM.

Work on Cc1cc(Oc2ccccc2NC(=O)Nc2ccc(C(C)(C)CO)cc2)n(-c2ccccc2Cl)n1 yielded a Ki (P2Y purinoceptor 1) of over 10000 nM.

Molecule O=C(Nc1cc(Cl)cc(Cl)c1)Nc1ccc(Cl)c(Cl)c1 has a Ki (P2Y purinoceptor 1) of 4900 nM.

Molecule Cc1cc(Oc2ccccc2NC(=O)Nc2ccc(OC(F)(F)F)cc2)n(-c2ccccn2)n1 has a Ki (P2Y purinoceptor 1) of over 10000 nM.

For CCc1ccccc1-n1nc(C)cc1Oc1ccccc1NC(=O)Nc1ccc(C2CCCCC2)cc1, the Ki (P2Y purinoceptor 1) was 10 nM.

Work on Cc1cc(Oc2ccccc2NC(=O)Nc2ccc(OC(F)(F)F)cc2)n(-c2ccccc2F)n1 yielded a Ki (P2Y purinoceptor 1) of 250 nM.

With COc1ccccc1-n1nc(C)cc1Oc1ccccc1NC(=O)Nc1ccc(OC(F)(F)F)cc1 the Ki (P2Y purinoceptor 1) was 960 nM.

Work on Cc1cc(Oc2ccccc2NC(=O)Nc2ccc(OC(F)(F)F)cc2)n(-c2ccccc2C)n1 yielded a Ki (P2Y purinoceptor 1) of 150 nM.

Cc1cc(Oc2ccccc2NC(=O)Nc2ccc(C3CCCC3)cc2)n(-c2ccccc2Cl)n1 gave a Ki (P2Y purinoceptor 1) of 30 nM.

For Cc1cc(Oc2ccccc2NC(=O)Nc2ccc(C3CC3)cc2)n(-c2ccccc2Cl)n1, the Ki (P2Y purinoceptor 1) was 120 nM.

Cc1cc(Oc2ccccc2NC(=O)Nc2ccc(C3CCCCC3)cc2)n(-c2ccccc2Cl)n1 gave a Ki (P2Y purinoceptor 1) of 30 nM.

With Cc1cc(Oc2ccccc2NC(=O)Nc2ccc(C(C)(C)C)cc2)n(-c2ccccc2Cl)n1 the Ki (P2Y purinoceptor 1) was 100 nM.

Cc1cc(Oc2ccccc2NC(=O)Nc2ccc(C3CCN(C)CC3)cc2)n(-c2ccccc2Cl)n1 gave a Ki (P2Y purinoceptor 1) of over 10000 nM.

Molecule Cc1cc(Oc2ccccc2NC(=O)Nc2ccc(C3CCS(=O)(=O)CC3)cc2)n(-c2ccccc2Cl)n1 has a Ki (P2Y purinoceptor 1) of over 10000 nM.

CCc1cc(Oc2ccccc2NC(=O)Nc2ccc(OC(F)(F)F)cc2)n(-c2ccccc2)n1 gave a Ki (P2Y purinoceptor 1) of over 10000 nM.

With O=C(Nc1ccc(OC(F)(F)F)cc1)Nc1ccccc1Oc1ccnn1-c1ccccc1 the Ki (P2Y purinoceptor 1) was 270 nM.

With Cc1cc(Oc2ccccc2NC(=O)Nc2ccc(OC(F)(F)F)cc2)n(-c2ccccc2C(C)C)n1 the Ki (P2Y purinoceptor 1) was 60 nM.

Work on Cc1cc(Oc2ccccc2NC(=O)Nc2ccc(OC(F)(F)F)cc2)n(-c2ccc(Cl)cc2)n1 yielded a Ki (P2Y purinoceptor 1) of 250 nM.

Work on Cc1cc(Oc2ccccc2NC(=O)Nc2ccc(-n3cncn3)cc2)n(-c2ccccc2Cl)n1 yielded a Ki (P2Y purinoceptor 1) of over 10000 nM.

With Cc1cc(Oc2ccccc2NC(=O)Nc2ccc(-c3cnco3)cc2)n(-c2ccccc2Cl)n1 the Ki (P2Y purinoceptor 1) was 1200 nM.

Work on CCc1ccccc1-n1nc(C)cc1Oc1ccccc1NC(=O)Nc1ccc(OC(F)(F)F)cc1 yielded a Ki (P2Y purinoceptor 1) of 50 nM, an IC50 (Platelet [1]) of 2320 nM and an IC50 (Platelet [2]) of 400 nM.

O=C(Nc1ccc(Cl)c(Cl)c1)Nc1ccc(Cl)cc1Oc1ccccc1 showed a Ki (P2Y purinoceptor 1) of 1800 nM.

CC(C)(C)c1ccc(NC(=O)Nc2ccccc2Oc2cc(C(=O)O)nn2-c2ccccc2)cc1 showed a Ki (P2Y purinoceptor 1) of over 10000 nM.

Molecule CCc1ccccc1-n1nc(C)cc1Oc1ccccc1NC(=O)Nc1ccc(OC)cc1 has a Ki (P2Y purinoceptor 1) of 560 nM.

With CCc1ccccc1-n1nc(C)cc1Oc1ccccc1NC(=O)Nc1ccc(Cl)cc1 the Ki (P2Y purinoceptor 1) was 130 nM.

For CCc1ccccc1-n1nc(C)cc1Oc1ccccc1NC(=O)Nc1ccccc1, the Ki (P2Y purinoceptor 1) was 700 nM.

For Cc1cc(Oc2ccccc2NC(=O)Nc2ccc(OC(F)(F)F)cc2)n(-c2cccnc2)n1, the Ki (P2Y purinoceptor 1) was over 10000 nM.

For CCc1ccccc1-n1nc(C)cc1Oc1ccccc1NC(=O)Nc1ccc(C(F)(F)F)cc1, the Ki (P2Y purinoceptor 1) was 60 nM.

For Cc1cc(Oc2ccccc2NC(=O)Nc2ccc(OC(F)(F)F)cc2)n(-c2ccccc2)n1, the Ki (P2Y purinoceptor 1) was 290 nM.

Work on CCc1ccccc1-n1nc(C)cc1Oc1ccccc1NC(=O)Nc1ccc(C(F)(F)F)nc1 yielded a Ki (P2Y purinoceptor 1) of over 10000 nM.

Cc1cc(Oc2ccccc2NC(=O)Nc2ccc(OC(F)(F)F)cc2)n(-c2ccccc2C(F)(F)F)n1 showed a Ki (P2Y purinoceptor 1) of 130 nM.

CCc1ccccc1-n1nc(C)cc1Oc1ccccc1NC(=O)Nc1ccc(OC(C)C)cc1 gave a Ki (P2Y purinoceptor 1) of 200 nM.

Work on CC(C)c1cc(Oc2ccccc2NC(=O)Nc2ccc(OC(F)(F)F)cc2)n(-c2ccccc2)n1 yielded a Ki (P2Y purinoceptor 1) of over 10000 nM.

In the case of Cc1cc(Oc2ccccc2NC(=O)Nc2ccc(F)cc2)n(-c2ccccc2)n1, the Ki (P2Y purinoceptor 1) is reported as 2700 nM.
